Active and inactive are the calls of the source.
Key:
[1] = test system: Rattus norvegicus; test: Antiarthritic activity in CFA-induced Sprague-Dawley rat rheumatoid arthritis model assessed as increase in tolerated weight on ipsilateral paw at 5.8 mg/kg, po measured at 15 mins by paw pressure test; type: functional, organism-based
Outline: (§1)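 Rats: Sprague Dawley, 200-250 g, given 50 μl CFA intra-articularly into the tibiotarsal joint; controls got saline. On day 14, compounds in 1% CMC were given orally. An analgesimeter applied increasing pressure to the dorsal hind paw with a blunt conical probe until vocalization or withdrawal, read in grams, cut-off 120 g. Rats below 40 g or above 75 g before dosing were excluded. Values are mean (S.E.M.) of 8 rats from 2 experiments.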

[2] = test system: Rattus norvegicus; test: Antiarthritic activity in CFA-induced Sprague-Dawley rat rheumatoid arthritis model assessed as decrease in difference between weight burden on contralateral and ipsilateral paw at 5.8 mg/kg, po measured up to 75 mins by incapacitance test; type: functional, organism-based
[3] = target: T1, Carbonic anhydrase 1 (Homo sapiens, UniProt P00915); test: Inhibition of recombinant human carbonic anhydrase-1 incubated for 15 mins by stopped-flow CO2 hydrase assay
Target sequence in this assay (P00915 whole entry): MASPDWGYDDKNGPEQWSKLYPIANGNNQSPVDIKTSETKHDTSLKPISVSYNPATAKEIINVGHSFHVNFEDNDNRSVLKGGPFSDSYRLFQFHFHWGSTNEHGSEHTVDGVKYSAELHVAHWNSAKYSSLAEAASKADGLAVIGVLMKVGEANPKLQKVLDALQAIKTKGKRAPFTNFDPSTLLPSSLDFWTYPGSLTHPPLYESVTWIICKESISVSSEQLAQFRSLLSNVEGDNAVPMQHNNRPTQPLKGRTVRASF

[4] = target: T2, Carbonic anhydrase 2 (Homo sapiens, UniProt P00918); test: Inhibition of recombinant human carbonic anhydrase-2 incubated for 15 mins by stopped-flow CO2 hydrase assay
[5] = target: Carbonic anhydrase 4 (Homo sapiens, UniProt P22748); test: Inhibition of recombinant human carbonic anhydrase-4 incubated for 15 mins by stopped-flow CO2 hydrase assay
[6] = target: Carbonic anhydrase 9 (Homo sapiens, UniProt Q16790); test: Inhibition of recombinant human carbonic anhydrase-9 catalytic domain incubated for 15 mins by stopped-flow CO2 hydrase assay
[7] = target: T3, Carbonic anhydrase 12 (Homo sapiens, UniProt O43570); test: Inhibition of recombinant human carbonic anhydrase-12 incubated for 15 mins by stopped-flow CO2 hydrase assay
[8] = target: T1, Carbonic anhydrase 1; test: Potency index, ratio of acetazolamide Ki to test compound Ki for recombinant human carbonic anhydrase-1
Outline: (§2)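 Recombinant human CA, made in house, in a stopped-flow CO₂ hydration assay. Conditions: 20 mM Hepes pH 7.5, 20 mM Na₂SO₄, 0.2 mM phenol red read at 557 nm, CO₂ 1.7-17 mM. Enzyme and inhibitor were preincubated 15 min at room temperature. Initial rates were corrected for the uncatalyzed rate. Ki came from nonlinear least squares, mean of three measurements. The ratio uses the acetazolamide Ki.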
Target sequence in this assay (P00915 2-261 limits assumed): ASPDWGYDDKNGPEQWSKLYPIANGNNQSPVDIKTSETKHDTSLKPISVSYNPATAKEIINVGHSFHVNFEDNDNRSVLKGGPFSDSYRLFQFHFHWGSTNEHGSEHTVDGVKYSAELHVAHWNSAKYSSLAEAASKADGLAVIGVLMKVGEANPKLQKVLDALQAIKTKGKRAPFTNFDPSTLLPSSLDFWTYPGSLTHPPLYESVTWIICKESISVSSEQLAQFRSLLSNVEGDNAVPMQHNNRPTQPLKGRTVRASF

[9] = test system: Rattus norvegicus; test: Antiarthritic activity in CFA-induced Sprague-Dawley rat rheumatoid arthritis model assessed as increase in tolerated weight on ipsilateral paw at 6.6 mg/kg, po measured up to 75 mins by paw pressure test; type: functional, organism-based; outline: as §1
[10] = target: T2, Carbonic anhydrase 2; test: Potency index, ratio of acetazolamide Ki to test compound Ki for recombinant human carbonic anhydrase-2; outline: as §2
[11] = test system: Rattus norvegicus; test: Antiarthritic activity in CFA-induced Sprague-Dawley rat rheumatoid arthritis model assessed as tolerated weight on ipsilateral paw at 0.1 mg/kg, po measured at 15 mins by paw pressure test (reference value: 43.5 +/- 0.5 g); type: functional; outline: as §1
[12] = test system: Rattus norvegicus; test: Antiarthritic activity in CFA-induced Sprague-Dawley rat rheumatoid arthritis model assessed as tolerated weight on ipsilateral paw at 0.1 mg/kg, po measured up to 30 mins by paw pressure test (reference value: 43.5 +/- 0.5 g); type: functional; outline: as §1
[13] = test system: Rattus norvegicus; test: Antiarthritic activity in CFA-induced Sprague-Dawley rat rheumatoid arthritis model assessed as increase in tolerated weight on ipsilateral paw at 0.1 mg/kg, po measured up to 45 mins by paw pressure test; type: functional, organism-based; outline: as §1
[14] = test system: Rattus norvegicus; test: Antiarthritic activity in CFA-induced Sprague-Dawley rat rheumatoid arthritis model assessed as tolerated weight on ipsilateral paw at 1 mg/kg, po measured at 15 mins by paw pressure test (reference value: 43.5 +/- 0.5 g); type: functional; outline: as §1
[15] = test system: Rattus norvegicus; test: Antiarthritic activity in CFA-induced Sprague-Dawley rat rheumatoid arthritis model assessed as tolerated weight on ipsilateral paw at 1 mg/kg, po measured at 30 mins by paw pressure test (reference value: 43.5 +/- 0.5 g); type: functional; outline: as §1
[16] = test system: Rattus norvegicus; test: Antiarthritic activity in CFA-induced Sprague-Dawley rat rheumatoid arthritis model assessed as increase in tolerated weight on ipsilateral paw at 1 mg/kg, po measured up to 60 mins by paw pressure test; type: functional, organism-based; outline: as §1
[17] = test system: Rattus norvegicus; test: Antiarthritic activity in CFA-induced Sprague-Dawley rat rheumatoid arthritis model assessed as increase in tolerated weight on ipsilateral paw at 10 mg/kg, po measured at 15 mins by paw pressure test; type: functional, organism-based; outline: as §1
[18] = test system: Rattus norvegicus; test: Antiarthritic activity in CFA-induced Sprague-Dawley rat rheumatoid arthritis model assessed as tolerated weight on ipsilateral paw at 10 mg/kg, po measured up to 30 mins by paw pressure test (reference value: 43.5 +/- 0.5 g); type: functional; outline: as §1
[19] = test system: Rattus norvegicus; test: Antiarthritic activity in CFA-induced Sprague-Dawley rat rheumatoid arthritis model assessed as increase in tolerated weight on ipsilateral paw at 10 mg/kg, po measured up to 75 mins by paw pressure test; type: functional, organism-based; outline: as §1
[20] = species: Rattus norvegicus; test: Change in pain threshold of contralateral paw of CFA-induced Sprague-Dawley rat rheumatoid arthritis model by paw pressure test; type: organism-based; conditions: in vivo; outline: as §1
[21] = test system: Rattus norvegicus; test: Antiarthritic activity in CFA-induced Sprague-Dawley rat rheumatoid arthritis model assessed as difference between weight burden on contralateral and ipsilateral paw at 1 mg/kg, po measured at 30 mins by incapacitance test (reference value: 54.2 +/- 5.1 g); type: functional
[22] = test system: Rattus norvegicus; test: Antiarthritic activity in CFA-induced Sprague-Dawley rat rheumatoid arthritis model assessed as difference between weight burden on contralateral and ipsilateral paw at 10 mg/kg, po measured at 30 mins by incapacitance test (reference value: 54.2 +/- 5.1 g); type: functional
[23] = test system: Rattus norvegicus; test: Antiarthritic activity in po dosed CFA-induced Sprague-Dawley rat rheumatoid arthritis model assessed as decrease in difference between weight burden on contralateral and ipsilateral paw measured up to 60 mins by incapacitance test; type: functional, organism-based
[24] = test system: Rattus norvegicus; test: Antiarthritic activity in CFA-induced Sprague-Dawley rat rheumatoid arthritis model assessed as decrease in difference between weight burden on contralateral and ipsilateral paw at 10 mg/kg, po measured up to 75 mins by incapacitance test; type: functional, organism-based
[25] = target: T3, Carbonic anhydrase 12; test: Potency index, ratio of acetazolamide Ki to test compound Ki for recombinant human carbonic anhydrase-12
[26] = test system: Rattus norvegicus; test: Antiarthritic activity in CFA-induced Sprague-Dawley rat rheumatoid arthritis model assessed as increase in tolerated weight on ipsilateral paw at 6.2 mg/kg, po measured at 15 mins by paw pressure test; type: functional, organism-based; outline: as §1
[27] = test system: Rattus norvegicus; test: Antiarthritic activity in CFA-induced Sprague-Dawley rat rheumatoid arthritis model assessed as decrease in difference between weight burden on contralateral and ipsilateral paw at 6.2 mg/kg, po measured up to 75 mins by incapacitance test; type: functional, organism-based
[28] = test system: Rattus norvegicus; test: Antiarthritic activity in po dosed CFA-induced Sprague-Dawley rat rheumatoid arthritis model assessed as increase in tolerated weight on ipsilateral paw measured up to 60 mins by paw pressure test; type: functional, organism-based; outline: as §1
[29] = test system: Rattus norvegicus; test: Antiarthritic activity in CFA-induced Sprague-Dawley rat rheumatoid arthritis model assessed as decrease in difference between weight burden on contralateral and ipsilateral paw at 10 mg/kg, po measured up to 60 mins by incapacitance test; type: functional, organism-based
[30] = test system: Rattus norvegicus; test: Antiarthritic activity in CFA-induced Sprague-Dawley rat rheumatoid arthritis model assessed as tolerated weight on ipsilateral paw at 1 mg/kg, po measured up to 30 mins by paw pressure test (reference value: 43.5 +/- 0.5 g); type: functional; outline: as §1
[31] = test system: Rattus norvegicus; test: Antiarthritic activity in CFA-induced Sprague-Dawley rat rheumatoid arthritis model assessed as tolerated weight on ipsilateral paw at 10 mg/kg, po measured at 15 mins by paw pressure test (reference value: 43.5 +/- 0.5 g); type: functional; outline: as §1
[32] = test system: Rattus norvegicus; test: Antiarthritic activity in CFA-induced Sprague-Dawley rat rheumatoid arthritis model assessed as tolerated weight on ipsilateral paw at 10 mg/kg, po measured at 30 mins by paw pressure test (reference value: 43.5 +/- 0.5 g); type: functional; outline: as §1
[33] = test system: Rattus norvegicus; test: Antiarthritic activity in CFA-induced Sprague-Dawley rat rheumatoid arthritis model assessed as decrease in difference between weight burden on contralateral and ipsilateral paw at 0.1 mg/kg, po measured up to 75 mins by incapacitance test; type: functional, organism-based
[34] = test system: Rattus norvegicus; test: Antiarthritic activity in CFA-induced Sprague-Dawley rat rheumatoid arthritis model assessed as difference between weight burden on contralateral and ipsilateral paw at 1 mg/kg, po measured at 15 to 30 mins by incapacitance test (reference value: 54.2 +/- 5.1 g); type: functional
[35] = test system: Rattus norvegicus; test: Antiarthritic activity in CFA-induced Sprague-Dawley rat rheumatoid arthritis model assessed as difference between weight burden on contralateral and ipsilateral paw at 10 mg/kg, po measured at 15 to 30 mins by incapacitance test (reference value: 54.2 +/- 5.1 g); type: functional

Sequence of Carbonic anhydrase 4 (P22748 whole entry, the tested form may be a part): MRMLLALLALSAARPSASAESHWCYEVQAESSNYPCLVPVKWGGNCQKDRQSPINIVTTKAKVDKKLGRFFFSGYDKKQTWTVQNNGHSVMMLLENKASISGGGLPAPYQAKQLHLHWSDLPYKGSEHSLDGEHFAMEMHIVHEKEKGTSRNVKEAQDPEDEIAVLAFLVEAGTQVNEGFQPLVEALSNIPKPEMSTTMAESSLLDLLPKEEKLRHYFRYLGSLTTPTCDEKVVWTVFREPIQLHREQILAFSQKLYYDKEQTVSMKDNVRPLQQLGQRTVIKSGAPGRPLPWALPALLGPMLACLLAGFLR
T3 sequence (O43570 whole entry): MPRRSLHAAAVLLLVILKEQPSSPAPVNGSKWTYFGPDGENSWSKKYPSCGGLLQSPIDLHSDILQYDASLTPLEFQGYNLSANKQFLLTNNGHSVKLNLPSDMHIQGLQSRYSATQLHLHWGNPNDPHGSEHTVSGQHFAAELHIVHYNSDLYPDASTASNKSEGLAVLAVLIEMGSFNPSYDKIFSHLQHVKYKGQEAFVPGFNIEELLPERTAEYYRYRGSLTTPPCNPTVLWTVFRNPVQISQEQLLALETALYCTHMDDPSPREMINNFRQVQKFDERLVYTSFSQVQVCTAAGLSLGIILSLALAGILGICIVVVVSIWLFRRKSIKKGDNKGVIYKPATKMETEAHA

| SMILES | Ki [3] | Ki [4] | Ki [5] | Ki [6] | Ki [7] | also measured |
| --- | --- | --- | --- | --- | --- | --- |
| CC(C(=O)O)c1cccc(C(=O)c2ccccc2)c1 (stereo not drawn) | – | – | – | – | – | Activity [1]: Active; Activity [2]: Active |
| CC(C(=O)NCCOc1ccc(S(N)(=O)=O)cc1)c1cccc(C(=O)c2ccccc2)c1 (racemic) | 21.3 nM | 6.7 nM | 0.0777 µM | 76.5 nM | 8.6 nM | Ratio Ki [8]: 10 |
| CC1=C(CC(=O)O)c2cc(F)ccc2/C1=C\c1ccc([S+](C)[O-])cc1 (stereo not drawn) | – | – | – | – | – | Activity [9]: inactive |
| CC(C(=O)NCCc1ccc(S(N)(=O)=O)cc1)c1cccc(C(=O)c2ccccc2)c1 (racemic) | 8.1 nM | 6.5 nM | 3.01 µM | 39.3 nM | 54 nM | Ratio Ki [10]: 1.86; Activity [11]: 50 g; Activity [12]: 50 g; Activity [13]: Active; Activity [14]: 51.7 g; Activity [15]: 53.3 g; Activity [16]: Active; Activity [17]: Active; Activity [18]: 56.7 g; Activity [19]: Active; Activity [20]: Non-Toxic; Activity [21]: 36.8 g; Activity [22]: 28.6 g; Activity [23]: Dose-dependent effect; Activity [24]: Active |
| CC(C(=O)Nc1ccc(S(N)(=O)=O)cc1)c1cccc(C(=O)c2ccccc2)c1 (racemic) | 19.4 nM | 4.6 nM | 0.0491 µM | 5.1 nM | 2.9 nM | Ratio Ki [25]: 1.97 |
| O=C(O)Cc1ccccc1Nc1c(Cl)cccc1Cl | – | – | – | – | – | Activity [26]: Active; Activity [27]: Active |
| NS(=O)(=O)c1ccc(OCCCNC(=O)Cc2ccccc2Nc2c(Cl)cccc2Cl)cc1 | 63.4 nM | 46.2 nM | 0.673 µM | 137 nM | 59.2 nM | – |
| COc1ccc2c(c1)c(CC(=O)NCCc1ccc(S(N)(=O)=O)cc1)c(C)n2C(=O)c1ccc(Cl)cc1 | 494 nM | 95.8 nM | 8.36 µM | 62.5 nM | 92.7 nM | – |
| CC1=C(CC(=O)NCCCCOc2ccc(S(N)(=O)=O)cc2)c2cc(F)ccc2/C1=C/c1ccc([S+](C)[O-])cc1 (stereo not drawn) | 93.8 nM | 66.4 nM | 7.74 µM | 22 nM | 5 nM | – |
| COc1ccc2cc(C(C)C(=O)NCCc3ccc(S(N)(=O)=O)cc3)ccc2c1 (racemic) | 19.1 nM | 5.2 nM | 6.03 µM | 12.9 nM | 91.9 nM | Activity [28]: Dose-dependent effect; Activity [20]: Non-Toxic; Activity [21]: 34.3 g; Activity [22]: 29.3 g; Activity [29]: Active |
| NS(=O)(=O)c1ccc(NC(=O)Cc2ccccc2Nc2c(Cl)cccc2Cl)cc1 | 68.2 nM | 89.2 nM | 0.179 µM | 5.3 nM | 7 nM | – |
| NS(=O)(=O)c1ccc(OCCCCNC(=O)Cc2ccccc2Nc2c(Cl)cccc2Cl)cc1 | 342 nM | 78.8 nM | 8.02 µM | 51.9 nM | 93.8 nM | – |
| CC1=C(CC(=O)NCCc2ccc(S(N)(=O)=O)cc2)c2cc(F)ccc2/C1=C/c1ccc([S+](C)[O-])cc1 (stereo not drawn) | 64.9 nM | 27.3 nM | 6.86 µM | 62.5 nM | 94.4 nM | Activity [28]: Dose-dependent effect; Activity [14]: 55 g; Activity [19]: Active; Activity [30]: 55 g; Activity [31]: 62.5 g; Activity [32]: 64.2 g; Activity [20]: Non-Toxic; Activity [23]: Dose-dependent effect; Activity [33]: inactive; Activity [34]: 22.3 g; Activity [35]: 8.6 g |
| CC(C(=O)Nc1ccc(S(N)(=O)=O)cc1)c1ccc(-c2ccccc2)c(F)c1 (racemic) | 58.5 nM | 5.5 nM | 0.718 µM | 9.2 nM | 40 nM | – |
